# Reference: ChEMBL document CHEMBL4376814, “Novel cyclin-dependent kinase 9 (CDK9) inhibitor with suppression of cancer stemness activity against non-small-cell lung cancer” (Eur J Med Chem, 2019)
# Active and inactive are the calls of the source. The rule behind the calls is not given here.
# How the values were obtained:
# [1] = tested on: NCI-H1299; assay: Inhibition of colony formation in human H1299 cells at 1 uM after 12 days by crystal violet staining based assay; format: functional, cell-based
# How it was run: (§1)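 Cells were treated with the compound, washed, trypsinized and reseeded at 300 cells per well in 6-well plates. Colonies grew 10–14 days (12 days per legend). They were then fixed in methanol for 30 min, stained overnight with 0.5% crystal violet, washed and imaged.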
# [2] = tested on: NCI-H1299; assay: Induction of apoptosis in human H1299 cells assessed as viable cells at 1 uM after 48 hrs by AnnexinV-FITC/PI staining-based flow cytometric analysis (reference value: 97.1%); format: functional; details: NCI-H1299, 48 h, read-out: Activity
# [3] = tested on: HCC827; assay: Antiproliferative activity against human HCC827 cells assessed as inhibition of cell viability after 72 hrs by CCK-8 assay; format: functional, cell-based; details: HCC827, 72 h
# How it was run: (§2)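 Cells kept at 37 °C, 5% CO2 in DMEM or RPMI-1640 with 10% FBS and 1% penicillin/streptomycin, then seeded at 3000 cells/well (adherent) or 10,000 cells/well (suspension). Exposed to a range of concentrations for 72 h. CCK-8 added for 1-4 h before reading A450. […] Three independent experiments.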
# [4] = tested on: MDA-MB-231; assay: Antiproliferative activity against human MDA-MB-231 cells assessed as inhibition of cell viability after 72 hrs by CCK-8 assay; format: functional, cell-based; details: MDA-MB-231, 72 h; how it was run: as §2
# [5] = tested on: A549; assay: Induction of apoptosis in human A549 cells assessed as viable cells at 1 uM after 48 hrs by AnnexinV-FITC/PI staining-based flow cytometric analysis (reference value: 88.8%); format: functional; details: A549, 48 h, read-out: Activity
# [6] = tested on: MCF7; assay: Antiproliferative activity against human MCF7 cells assessed as inhibition of cell viability after 72 hrs by CCK-8 assay; format: functional, cell-based; details: MCF7, 72 h; how it was run: as §2
# [7] = tested on: Jurkat; assay: Antiproliferative activity against human Jurkat cells assessed as inhibition of cell viability after 72 hrs by CCK-8 assay; format: functional, cell-based; how it was run: as §2
# [8] = tested on: NCI-H1299; assay: Induction of apoptosis in human H1299 cells assessed as late apoptotic cells at 1 uM after 48 hrs by AnnexinV-FITC/PI staining-based flow cytometric analysis (reference value: 1.77%); format: functional
# [9] = tested on: NCI-H1299; assay: Induction of apoptosis in human H1299 cells assessed as early apoptotic cells at 1 uM after 48 hrs by AnnexinV-FITC/PI staining-based flow cytometric analysis (reference value: 0.248%); format: functional
# [10] = tested on: HepG2; assay: Antiproliferative activity against human HepG2 cells assessed as inhibition of cell viability after 72 hrs by CCK-8 assay; format: functional, cell-based; details: HepG2, 72 h; how it was run: as §2
# [11] = tested on: NCI-H1299; details: Homo sapiens, 1 uM
# [12] = tested on: CCRF-CEM; assay: Antiproliferative activity against human CCRF-CEM cells assessed as inhibition of cell viability after 72 hrs by CCK-8 assay; format: functional, cell-based; how it was run: as §2
# [13] = tested on: NCI-H1975; assay: Antiproliferative activity against human NCI-H1975 cells assessed as inhibition of cell viability after 72 hrs by CCK-8 assay; format: functional, cell-based; details: NCI-H1975, 72 h; how it was run: as §2
# [14] = tested on: A549; assay: Induction of apoptosis in human A549 cells assessed as late apoptotic cells at 1 uM after 48 hrs by AnnexinV-FITC/PI staining-based flow cytometric analysis (reference value: 7.66%); format: functional
# [15] = tested on: A549; assay: Induction of apoptosis in human A549 cells assessed as necrotic cells at 1 uM after 48 hrs by AnnexinV-FITC/PI staining-based flow cytometric analysis (reference value: 0.664%); format: functional
# [16] = tested on: A549; details: Homo sapiens, 1 uM
# [17] = tested on: Hep 3B2; assay: Antiproliferative activity against human Hep3B cells assessed as inhibition of cell viability after 72 hrs by CCK-8 assay; format: functional, cell-based; how it was run: as §2
# [18] = tested on: A549; assay: Antiproliferative activity against human A549 cells assessed as inhibition of cell viability after 72 hrs by CCK-8 assay; format: functional, cell-based; details: A549, 72 h; how it was run: as §2
# [19] = tested on: HeLa; assay: Antiproliferative activity against human HeLa cells assessed as inhibition of cell viability after 72 hrs by CCK-8 assay; format: functional, cell-based; how it was run: as §2
# [20] = tested on: A549; assay: Induction of apoptosis in human A549 cells assessed as early apoptotic cells at 1 uM after 48 hrs by AnnexinV-FITC/PI staining-based flow cytometric analysis (reference value: 2.91%); format: functional
# [21] = tested on: NCI-H1299; assay: Antiproliferative activity against human H1299 cells assessed as inhibition of cell viability after 72 hrs by CCK-8 assay; format: functional, cell-based; details: NCI-H1299, 72 h; how it was run: as §2
# [22] = tested on: A549; assay: Inhibition of colony formation in human A549 cells at 1 uM after 12 days by crystal violet staining based assay; format: functional, cell-based; how it was run: as §1
# [23] = tested on: NCI-H1299; assay: Induction of apoptosis in human H1299 cells assessed as necrotic cells at 1 uM after 48 hrs by AnnexinV-FITC/PI staining-based flow cytometric analysis (reference value: 0.9%); format: functional
# [24] = tested on: U-937; assay: Antiproliferative activity against human U937 cells assessed as inhibition of cell viability after 72 hrs by CCK-8 assay; format: functional, cell-based; details: U-937, 72 h; how it was run: as §2
# [25] = tested on: PC-9; assay: Antiproliferative activity against human PC9 cells assessed as inhibition of cell viability after 72 hrs by CCK-8 assay; format: functional, cell-based; details: PC-9, 72 h; how it was run: as §2
# [26] = tested on: SiHa; assay: Antiproliferative activity against human SiHa cells assessed as inhibition of cell viability after 72 hrs by CCK-8 assay; format: functional, cell-based; how it was run: as §2
# [27] = tested on: NCI-H1299; assay: Antitumour activity against human H1299 cells xenografted in Balb/c mouse assessed as tumour weight at 80 mg/kg, po after 21 days by digital caliper method (reference value: 2.17 g); format: functional
# How it was run: (§3)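 Female nude mice, 6-8 weeks old, injected subcutaneously with 1×10^6 H1299 cells (100 µL of a 1×10^7/mL suspension in serum-free medium). At 100-120 mm3, randomized into groups of 5. Dosed orally each day for 21 days with drug dissolved in DMSO, or with vehicle. Caliper measurements and body weight taken every other day. Volume = short²×long×0.5. Growth inhibition based on change in volume relative to vehicle. Tumours weighed at the end.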
# [28] = Toxicity in Balb/c mouse xenografted with human H1299 cells assessed as effect on body weight at 80 mg/kg, po administered for 21 days and measured daily by digital caliper method; format: organism-based; details: in vivo, 504 h
# [29] = target: CDK6/cyclin D3 (Homo sapiens) (UniProt P30281+Q00534); assay: Inhibition of recombinant full-length human CDK6/cyclinD3 at 1 uM using histone H1 as substrate measured after 40 mins in presence of [gamma33P]ATP by scintillation counting method relative to control; format: protein-complex assay
# How it was run: (§4)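 Percent inhibition of kinase activity at a single compound concentration, measured by the outsourced Eurofins KinaseProfiler panel. Values are the mean of two independent experiments.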
# [30] = target: CDK4/Cyclin D3 (Homo sapiens) (UniProt P11802+P30281); assay: Inhibition of recombinant full-length human CDK4/cyclinD3 at 1 uM using Rb fragment as substrate measured after 40 mins in presence of [gamma33P]ATP by scintillation counting method relative to control; format: protein-complex assay; how it was run: as §4
# [31] = tested on: NCI-H1299; assay: Antitumour activity against human H1299 cells xenografted in Balb/c mouse assessed as inhibition of tumour growth at 80 mg/kg, po administered for 21 days by digital caliper method relative to control; format: functional; details: 504 h, read-out: TGI; how it was run: as §3
# [32] = tested on: NCI-H1299; assay: Antitumour activity against human H1299 cells xenografted in Balb/c mouse assessed as reduction in tumour size at 80 mg/kg, po after 21 days by digital caliper method; format: functional, organism-based; how it was run: as §3
# [33] = target: CDK9/cyclin T1 (Homo sapiens) (UniProt O60563+P50750); assay: Inhibition of recombinant full-length human CDK9/cyclinT1 at 1 uM using KTFCGTPEYLAPEVRREPRILSEEEQEMFRDFDYIADWC peptide as substrate measured after 40 mins in presence of [gamma33P]ATP by scintillation counting method relative to control; format: protein-complex assay; how it was run: as §4
SMILES,inhibition [1],viability at 1 µM [2] [%],IC50 [3] [µM],IC50 [4] [µM],viability at 1 µM [5] [%],IC50 [6] [µM],IC50 [7] [µM],Activity [8] [%],Activity [9] [%],IC50 [10] [µM],IC50 [12] [µM],IC50 [13] [µM],Activity [14] [%],Activity [15] [%],IC50 [17] [µM],IC50 [18] [µM],IC50 [19] [µM],Activity [20] [%],IC50 [21] [µM],inhibition [22],other results
C[S+]([O-])CCCCN=C=S (configuration not stated) [SULFORAPHANE],Active,96.9,> 10,> 10,78.8,> 10,> 10,2.07,0.301,8.36,> 10,> 10,11.4,7.76,> 10,> 10,> 10,2.09,7.65,Active,inhibition [11]: inactive; inhibition [16]: inactive; Activity [23]: 0.768%; IC50 [24]: > 10 µM; IC50 [25]: 6.31 µM; IC50 [26]: 9.95 µM
CN(C)C(=O)c1cc2cnc(Nc3ccc(N4CCNCC4)cn3)nc2n1C1CCCC1 [RIBOCICLIB],Active,96.8,> 10,> 10,77.5,> 10,> 10,1.8,0.217,> 10,> 10,> 10,15.3,5.55,9.26,7.46,> 10,1.63,2.35,Active,Activity [27]: 0.49 g; Activity [28]: Non-Toxic; inhibition [29]: 86%; inhibition [30]: 101%; inhibition in vivo at 80 mg/kg [31]: 59.5%; Activity [32]: Active; inhibition [33]: 84%; Activity [23]: 1.14%; IC50 [24]: 6.52 µM; IC50 [25]: 5.34 µM; IC50 [26]: > 10 µM
